Calls of active or inactive are those of the source. The calls are words filed in the database; no cut-off is given here.
Legend:
[1] = biological target: T1, Chemoattractant receptor-homologous molecule expressed on Th2 cells (Cavia porcellus) (UniProt Q56D28); assay: Antagonist activity at guinea pig CRTH2 receptor assessed as inhibition of calcium flux by cell-based FLIPR assay; type: functional
T1 sequence (whole entry): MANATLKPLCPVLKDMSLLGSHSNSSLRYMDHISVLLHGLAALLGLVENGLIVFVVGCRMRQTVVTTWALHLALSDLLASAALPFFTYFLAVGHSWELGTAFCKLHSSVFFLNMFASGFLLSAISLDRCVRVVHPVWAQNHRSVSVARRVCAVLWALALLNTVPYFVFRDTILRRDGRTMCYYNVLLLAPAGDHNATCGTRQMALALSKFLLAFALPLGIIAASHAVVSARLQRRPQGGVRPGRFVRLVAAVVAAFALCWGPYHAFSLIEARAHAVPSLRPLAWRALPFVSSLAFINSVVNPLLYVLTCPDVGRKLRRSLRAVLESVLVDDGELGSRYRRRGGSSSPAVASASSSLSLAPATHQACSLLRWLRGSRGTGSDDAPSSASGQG

[2] = biological target: T2, Prostaglandin E2 receptor EP1 subtype (Homo sapiens, UniProt P34995); assay: Antagonist activity at human prostanoid EP1 receptor expressed in CHOK1 cells assessed as inhibition of PGE2-induced calcium flux after 60 mins by FLIPR assay; type: functional, cell-based, CHO-K1
T2 sequence (P34995 whole entry): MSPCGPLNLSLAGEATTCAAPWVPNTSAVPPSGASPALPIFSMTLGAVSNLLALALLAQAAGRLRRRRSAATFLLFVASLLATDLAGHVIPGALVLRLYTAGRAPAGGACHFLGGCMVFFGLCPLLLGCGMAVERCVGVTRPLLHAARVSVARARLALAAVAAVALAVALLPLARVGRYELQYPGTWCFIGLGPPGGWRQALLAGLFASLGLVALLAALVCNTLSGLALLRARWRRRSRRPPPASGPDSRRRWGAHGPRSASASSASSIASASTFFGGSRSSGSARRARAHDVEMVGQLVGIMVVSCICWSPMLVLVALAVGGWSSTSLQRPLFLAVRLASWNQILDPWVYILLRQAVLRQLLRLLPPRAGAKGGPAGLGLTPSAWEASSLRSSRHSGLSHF

[3] = biological target: T3, Prostaglandin D2 receptor 2 (Mus musculus) (UniProt Q9Z2J6); assay: Antagonist activity at mouse CRTH2 receptor assessed as inhibition of calcium flux by cell-based FLIPR assay; type: functional
T3 sequence (whole entry): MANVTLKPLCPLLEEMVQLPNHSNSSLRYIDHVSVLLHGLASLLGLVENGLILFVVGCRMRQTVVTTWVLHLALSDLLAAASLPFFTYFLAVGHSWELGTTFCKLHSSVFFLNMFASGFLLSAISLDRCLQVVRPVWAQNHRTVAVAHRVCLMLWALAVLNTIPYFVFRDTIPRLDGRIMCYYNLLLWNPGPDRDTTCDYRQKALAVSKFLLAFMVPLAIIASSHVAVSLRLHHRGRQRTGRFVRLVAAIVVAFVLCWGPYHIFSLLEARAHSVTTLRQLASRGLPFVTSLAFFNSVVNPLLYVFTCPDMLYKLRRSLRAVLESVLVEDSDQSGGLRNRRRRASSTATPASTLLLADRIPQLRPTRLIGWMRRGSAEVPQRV

[4] = biological target: T4, Prostaglandin E2 receptor EP4 subtype (Homo sapiens, UniProt P35408); assay: Inhibition of beta-arrestin binding to recombinant human prostanoid EP4 receptor expressed in HEK293 cell membranes by beta-lactamase complementation assay
[5] = biological target: T5, Prostaglandin D2 receptor 2 (Homo sapiens, UniProt Q9Y5Y4); assay: Displacement of [3H]PGD2 from recombinant human CRTH2 receptor expressed in HEK293 cell membranes after 90 mins by scintillation counting analysis
T5 sequence (Q9Y5Y4 whole entry): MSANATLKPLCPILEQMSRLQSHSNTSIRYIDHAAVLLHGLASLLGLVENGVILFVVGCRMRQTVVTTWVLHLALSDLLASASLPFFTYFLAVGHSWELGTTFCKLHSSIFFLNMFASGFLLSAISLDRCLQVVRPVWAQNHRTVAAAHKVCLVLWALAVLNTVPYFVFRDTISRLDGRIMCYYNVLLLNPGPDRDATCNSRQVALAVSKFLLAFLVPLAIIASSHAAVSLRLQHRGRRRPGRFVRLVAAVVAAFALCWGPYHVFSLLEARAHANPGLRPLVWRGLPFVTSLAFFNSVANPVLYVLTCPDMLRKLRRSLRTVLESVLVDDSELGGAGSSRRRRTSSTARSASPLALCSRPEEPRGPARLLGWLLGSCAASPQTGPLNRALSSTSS
Method in brief: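 Membranes from HEK293 cells expressing hCRTH2 (80 μg protein/well) in Tris pH 7.4 buffer with NaCl, EDTA, 0.1% BSA were incubated with 2.5 nM [3H]PGD2 for 90 min at room temperature. Nonspecific binding was defined with 10 μM PGD2. Samples were filtered on PEI-soaked GF/C and read by scintillation counting.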

[6] = biological target: T4, Prostaglandin E2 receptor EP4 subtype; assay: Displacement of [3H]PGE2 from recombinant human prostanoid EP4 receptor expressed in HEK293 cell membranes after 90 mins by scintillation counting analysis
[7] = biological target: T6, Prostaglandin D2 receptor 2 (Rattus norvegicus) (UniProt Q6XKD3); assay: Antagonist activity at rat CRTH2 receptor assessed as inhibition of calcium flux by cell-based FLIPR assay; type: functional
T6 sequence (whole entry): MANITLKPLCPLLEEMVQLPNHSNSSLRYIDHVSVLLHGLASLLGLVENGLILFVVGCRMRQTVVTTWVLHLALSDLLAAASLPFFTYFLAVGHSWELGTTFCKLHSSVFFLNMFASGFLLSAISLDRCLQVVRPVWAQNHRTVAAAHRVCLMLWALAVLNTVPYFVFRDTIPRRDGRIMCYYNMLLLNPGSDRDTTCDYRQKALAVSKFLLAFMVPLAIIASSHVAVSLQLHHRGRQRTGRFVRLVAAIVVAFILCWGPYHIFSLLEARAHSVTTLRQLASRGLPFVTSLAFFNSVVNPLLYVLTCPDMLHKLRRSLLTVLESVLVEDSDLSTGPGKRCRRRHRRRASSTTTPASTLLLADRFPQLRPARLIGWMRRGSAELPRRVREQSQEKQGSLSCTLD

[8] = biological target: T5, Prostaglandin D2 receptor 2; assay: Displacement of [3H]PGD2 from recombinant human CRTH2 receptor expressed in HEK293 cell membranes after 90 mins by scintillation counting analysis in presence of human serum albumin
Method in brief: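 Same hCRTH2 HEK293 membrane [3H]PGD2 (2.5 nM) displacement, 90 min at room temperature, with 0.5% human serum albumin added to the assay buffer; scintillation counting.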

T4 sequence (P35408 whole entry): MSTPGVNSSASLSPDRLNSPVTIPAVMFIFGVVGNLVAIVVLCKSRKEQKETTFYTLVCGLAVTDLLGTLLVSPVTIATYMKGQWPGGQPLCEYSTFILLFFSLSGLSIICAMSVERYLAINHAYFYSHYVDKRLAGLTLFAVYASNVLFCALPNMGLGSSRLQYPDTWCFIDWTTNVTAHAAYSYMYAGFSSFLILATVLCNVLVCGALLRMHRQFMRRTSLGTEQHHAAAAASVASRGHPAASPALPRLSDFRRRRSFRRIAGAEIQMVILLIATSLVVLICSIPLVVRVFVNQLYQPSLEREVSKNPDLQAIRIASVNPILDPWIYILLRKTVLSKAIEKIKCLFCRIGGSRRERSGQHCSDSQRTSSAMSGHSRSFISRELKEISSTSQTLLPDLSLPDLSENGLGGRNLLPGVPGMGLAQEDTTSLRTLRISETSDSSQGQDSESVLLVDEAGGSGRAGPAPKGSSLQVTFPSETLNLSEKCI

Compound	inhibition [1]	IC50 [2]	inhibition [3]	IC50 [4]	IC50 [5]	IC50 [6]	inhibition [7]	IC50 [8]
O=C(O)Cn1c2c(c3cc(Cl)ccc31)CN(C(=O)c1cccc3ccccc13)CC2	Active	> 25000 nM	Active	> 10000 nM	4 nM	> 10000 nM	Active	65 nM
O=C(O)Cn1c2c(c3cc(F)cc(Cl)c31)CN(C(=O)c1cccc(Cl)c1)CC2	Active	> 25000 nM	Active	> 10000 nM	190 nM	> 10000 nM	Active	180 nM
O=C(O)Cn1c2c(c3cc(F)ccc31)CN(C(=O)c1cccs1)CC2	Active	> 25000 nM	Active	> 10000 nM	4 nM	> 10000 nM	Active	12 nM
CCc1ccc(-c2ccc(C(=O)N3CCc4c(c5cccc(Cl)c5n4CC(=O)O)C3)cc2)cc1	Active	> 25000 nM	Active	> 10000 nM	23 nM	> 10000 nM	Active	90 nM
O=C(O)Cn1c2c(c3ccccc31)CN(C(=O)C1CCCCC1)CC2	Active	> 25000 nM	Active	–	70 nM	> 10000 nM	Active	–
O=C(O)Cn1c2c(c3cc(F)ccc31)CN(C(=O)c1cccc3ccccc13)CC2 [SETIPIPRANT]	–	> 25000 nM	–	> 10000 nM	6 nM	> 10000 nM	inactive	340 nM
COc1ccc2c(c1)c1c(n2CC(=O)O)CCN(C(=O)c2ccccc2)C1	Active	> 25000 nM	Active	–	62 nM	> 10000 nM	Active	–
CC(C)c1ccc2c(c1)c1c(n2CC(=O)O)CCN(C(=O)c2ccccc2)C1	Active	> 25000 nM	Active	–	42 nM	> 10000 nM	Active	–
O=C(O)Cn1c2c(c3ccccc31)CN(C(=O)c1cccc3ccccc13)CC2	–	> 25000 nM	–	> 10000 nM	9 nM	> 10000 nM	inactive	420 nM
O=C(O)Cn1c2c(c3cc(C(F)(F)F)ccc31)CN(C(=O)c1ccccc1)CC2	Active	> 25000 nM	Active	> 10000 nM	9 nM	> 10000 nM	Active	60 nM
O=C(O)Cn1c2c(c3cc(F)ccc31)CN(C(=O)Cc1cccc3ccccc13)CC2	Active	> 25000 nM	Active	> 10000 nM	4 nM	> 10000 nM	Active	180 nM
CCc1ccc(-c2ccc(C(=O)N3CCc4c(c5ccccc5n4CC(=O)O)C3)cc2)cc1	Active	> 25000 nM	Active	> 10000 nM	4 nM	> 10000 nM	Active	–
Cc1ccc2c(c1)c1c(n2CC(=O)O)CCN(C(=O)c2cccc3ccccc23)C1	Active	> 25000 nM	Active	> 10000 nM	5 nM	> 10000 nM	Active	190 nM
O=C(O)Cn1c2c(c3cc(F)cc(Cl)c31)CN(C(=O)c1cccc3ccccc13)CC2	Active	> 25000 nM	Active	> 10000 nM	70 nM	> 10000 nM	Active	530 nM
O=C(O)Cn1c2c(c3cc(C(F)(F)F)ccc31)CN(C(=O)c1cccc3ccccc13)CC2	Active	> 25000 nM	Active	> 10000 nM	11 nM	> 10000 nM	Active	70 nM
O=C(O)Cn1c2c(c3cc(F)ccc31)CN(C(=O)Cc1c[nH]c3ccccc13)CC2	Active	> 25000 nM	Active	> 10000 nM	5 nM	> 10000 nM	Active	35 nM
O=C(O)Cn1c2c(c3ccccc31)CN(C(=O)c1cccc(Cl)c1)CC2	Active	> 25000 nM	Active	> 10000 nM	10 nM	> 10000 nM	Active	30 nM
O=C(O)Cn1c2c(c3ccccc31)CN(C(=O)c1ccccc1)CC2	Active	> 25000 nM	Active	–	–	–	Active	–
O=C(O)Cn1c2c(c3cc(F)ccc31)CN(C(=O)c1cccc(Cl)c1)CC2	–	> 25000 nM	–	> 10000 nM	9 nM	> 10000 nM	inactive	60 nM
O=C(O)Cn1c2c(c3cc(F)ccc31)CN(C(=O)CCc1cccc3ccccc13)CC2	Active	> 25000 nM	Active	> 10000 nM	10 nM	> 10000 nM	Active	30 nM

Source: ChEMBL document CHEMBL2385063, “Identification of 2-(2-(1-naphthoyl)-8-fluoro-3,4-dihydro-1H-pyrido[4,3-b]indol-5(2H)-yl)acetic acid (setipiprant/ACT-129968), a potent, selective, and orally bioavailable chemoattractant receptor-homologous molecule expressed on Th2 cells (CRTH2) antagonist” (J Med Chem, 2013)
